According to ChEMBL document CHEMBL3352714, “Synthesis, in Vitro Covalent Binding Evaluation, and Metabolism of (14)C-Labeled Inhibitors of 11β-HSD1” (ACS Med Chem Lett, 2014):
Blank lines part the entries; values can stand above or below the molecule they belong to.

Experiments:
[1] = Drug metabolism in human hepatocytes assessed as total turnover after 2 hrs by LC-MS/MS-radiometric analysis; assay type: ADME, cell-based, Hepatocyte; settings: read-out: Drug metabolism
How it was run: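 14C-labeled compound incubated with human hepatocytes. Parent and radiolabeled metabolites were analyzed by tandem LC–MS/MS with radiometric detection and expressed as % of administered dose.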

Liver microsome [2] = experiment: Oxidative metabolism in human liver microsomes assessed as protein covalent binding measured per mg protein at 10 uM after 1 hr in presence of NADPH
Liver microsome [3] = experiment: Oxidative metabolism in human liver microsomes assessed as protein covalent binding measured per mg protein at 10 uM after 1 hr in presence of NADPH
[4] = Half life in cynomolgus monkey at 0.5 mg/kg, iv; assay type: ADME, organism-based, Macaca fascicularis; design: dose 0.5 mg/kg, route intravenous; settings: in vivo
How it was run: (§1)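 Intravenous dose 0.5 mg/kg, formulated in 10% N,N-dimethylacetamide, 10% ethanol, 40% propylene glycol and 40% water. Values are averages of three animals per species.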

[5] = Cmax in rat at 2 mg/kg, po; assay type: ADME, organism-based; design: dose 2 mg/kg, route oral; settings: in vivo
How it was run: (§2)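 Oral dose 2.0 mg/kg. Rat and dog received a solution in 15% HPβCD in Ora-Plus. Cynomolgus monkey received a suspension in 1% Tween 80 and 1% methylcellulose (4000 cps) in deionized water. Values are averages of three animals; iv reference dose was 0.5 mg/kg.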

[6] = Oral bioavailability in cynomolgus monkey at 2 mg/kg; assay type: ADME, organism-based, Macaca fascicularis; settings: in vivo; how it was run: as §2
[7] = Half life in rat at 0.5 mg/kg, iv; assay type: ADME, organism-based; design: dose 0.5 mg/kg, route intravenous; settings: in vivo; how it was run: as §1
Cynomolgus monkey = settings: Macaca fascicularis; at 10 mg/kg
[8] = Volume of distribution at steady state in cynomolgus monkey at 0.5 mg/kg, iv; assay type: ADME, organism-based, Macaca fascicularis; design: dose 0.5 mg/kg, route intravenous; settings: in vivo, read-out: Vdss; how it was run: as §1
[9] = Oral bioavailability in dog at 2 mg/kg; assay type: ADME, organism-based, Canis lupus familiaris; settings: in vivo; how it was run: as §2
[10] = Cmax in cynomolgus monkey at 2 mg/kg, po; assay type: ADME, organism-based, Macaca fascicularis; design: dose 2 mg/kg, route oral; settings: in vivo; how it was run: as §2
[11] = Volume of distribution at steady state in rat at 0.5 mg/kg, iv; assay type: ADME, organism-based; design: dose 0.5 mg/kg, route intravenous; settings: in vivo, read-out: Vdss; how it was run: as §1
[12] = Cmax in dog at 2 mg/kg, po; assay type: ADME, organism-based, Canis lupus familiaris; design: dose 2 mg/kg, route oral; settings: in vivo; how it was run: as §2
[13] = Clearance in cynomolgus monkey at 0.5 mg/kg, iv; assay type: ADME, organism-based, Macaca fascicularis; design: dose 0.5 mg/kg, route intravenous; settings: in vivo; how it was run: as §1
[14] = Oral bioavailability in rat at 2 mg/kg; assay type: ADME, organism-based; settings: in vivo; how it was run: as §2
[15] = Volume of distribution at steady state in dog at 0.5 mg/kg, iv; assay type: ADME, organism-based, Canis lupus familiaris; design: dose 0.5 mg/kg, route intravenous; settings: in vivo, read-out: Vdss; how it was run: as §1
[16] = Clearance in dog at 0.5 mg/kg, iv; assay type: ADME, organism-based, Canis lupus familiaris; design: dose 0.5 mg/kg, route intravenous; settings: in vivo; how it was run: as §1
[17] = Clearance in rat at 0.5 mg/kg, iv; assay type: ADME, organism-based; design: dose 0.5 mg/kg, route intravenous; settings: in vivo; how it was run: as §1
[18] = Half life in dog at 0.5 mg/kg, iv; assay type: ADME, organism-based, Canis lupus familiaris; design: dose 0.5 mg/kg, route intravenous; settings: in vivo; how it was run: as §1

- metabolised at 2 h [1]: 9.8%
- PB (Liver microsome [2]): 370 pmol
- PB (Liver microsome [3]): 370 pmol
SMILES: C[C@](O)(c1ccc(S(=O)(=O)c2ccc([14C]#N)cc2Cl)cc1)C(F)(F)F

- PB (Liver microsome [2]): 70 pmol
- PB (Liver microsome [3]): 70 pmol
SMILES: C[C@@H]1CN(CC2(C(N)=O)CC2)[14CH2][14CH2]N1S(=O)(=O)c1ccc([C@](C)(O)C(F)(F)F)cc1

- half-life [4]: 27 h
- Cmax [5]: 1130 ng/mL
- bioavailability [6]: 38%
- half-life [7]: 43 h
- Vd [8]: 1 L/kg
- bioavailability [9]: 88%
- Cmax [10]: 211 ng/mL
- Vd [11]: 2.3 L/kg
- Cmax [12]: 1840 ng/mL
- clearance [13]: 0.483 mL/min/kg
- bioavailability [14]: 72%
- Vd [15]: 1.2 L/kg
- clearance [16]: 0.2 mL/min/kg
- clearance [17]: 0.683 mL/min/kg
- half-life [18]: 78 h
SMILES: C[C@](O)(c1ccc(C(=O)N(C2CC2)[C@H]2CC[C@](COC(N)=O)(c3ccc(F)cc3)CC2)cc1)C(F)(F)F (mixture of isomers)
- inhibition (Cynomolgus monkey): Dose-dependent effect

SMILES: c1ccc2ccccc2c1
- PB (Liver microsome [3]): 420 pmol

- PB (Liver microsome [2]): 15 pmol
- PB (Liver microsome [3]): 15 pmol
SMILES: C[C@](O)(c1ccc(C(=O)N(C2CC2)[C@H]2CC[C@](CO[14C](N)=O)(c3ccc(F)cc3)CC2)cc1)C(F)(F)F
